Compound activity: PubChem, several laboratories
Shown are actives, neighbours in structure and some others; about 4% of the full set was active somewhere.
OX1R antag-1: OX1R (human) antagonism; O43613; OX1R-expressing cells, FRET antagonist read-out; inhibition, % at 6.6 µM; actives 1.8% (n = 330,000); in the data active = inhibition mostly above about 38%, no sharp cut-off; inactive = mostly below about 40%;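 note: 0% = agonist challenge alone and 100% = reference antagonist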
Target sequence (O43613 whole entry, looked up): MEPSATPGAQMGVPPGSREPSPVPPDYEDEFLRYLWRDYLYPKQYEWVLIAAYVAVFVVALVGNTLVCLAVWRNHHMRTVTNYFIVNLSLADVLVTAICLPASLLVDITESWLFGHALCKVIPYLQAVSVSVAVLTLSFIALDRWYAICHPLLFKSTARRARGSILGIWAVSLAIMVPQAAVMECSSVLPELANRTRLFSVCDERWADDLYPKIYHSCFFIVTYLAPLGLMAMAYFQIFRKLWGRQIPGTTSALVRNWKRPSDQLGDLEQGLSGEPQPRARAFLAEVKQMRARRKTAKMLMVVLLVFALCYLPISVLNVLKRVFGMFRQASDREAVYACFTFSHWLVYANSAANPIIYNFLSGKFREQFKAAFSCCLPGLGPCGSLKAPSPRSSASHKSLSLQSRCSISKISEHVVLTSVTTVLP
OX1R antag-2: human HCRTR1 antagonism; O43613; CHO/OX1R cells, Fluo-8 calcium fluorescence, orexin A; inhibition, % at 5 µM; actives 0.43% (n = 330,000); AID 434989;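 active = inhibition above its plate's threshold, mean inhibition of all tested compounds on the plate plus 3 SD, cut at about 37% in these data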;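 note: 0% = orexin A challenge wells and 100% = SB-334867-A antagonist wells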
CHO parental Ca: signal in parental CHO cells, OX1R antagonist counter-screen. parental CHO-K1, ATP-induced calcium, Fluo-8 fluorescence. inhibition, % at 5.6 µM. actives 0.63% (n = 330,000). AID 463079;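 active = inhibition above that plate's mean sample inhibition plus 3 SD, cut at about 26% in these data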;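 note: 0% = ATP-challenged DMSO wells and 100% = DMSO wells without ATP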
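Measured by: calcium-sensitive Fluo-8 fluorescence / Test system: CHO parental line / Controls: ATP-challenged DMSO wells low, unchallenged DMSO wells high / Measure: % inhibition / Compound: single nominal dose of 5.6 µM per compound / Replicates: single well per compound, no replicates / Reagent: ATP as calcium-mobilizing challenge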
TAAR1 antag: human TAAR1 antagonism. Q96RJ0. CHO RD-HGA16 TAAR1, Fluo-8 calcium fluorescence, antagonist. inhibition, % at 3 µM. actives 1.5% (n = 360,000). AID 624466;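 active = inhibition above a per-plate cutoff, the mean inhibition of test compounds on that plate plus 3 SD, cut at about 49% in these data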;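 note: 0% = DMSO plus EC80 beta-PEA response and 100% = DMSO alone without agonist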
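Test system – hTAAR1-expressing CHO RD-HGA16 cells, Gα16-coupled · Also added – β-PEA at EC80 concentration, post-compound challenge · Compound – 3 µM, single point · Incubation – dye loading 75 min at 37 °C, then 30 min room temperature · Measured by – Fluo-8 intracellular calcium dye fluorescence, real-time kinetic reads · Benchmarks – vehicle and agonist controls · Replicates – singlicate, one well per test compound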
TAAR1 ag: agonists of human TAAR1; CHO RD-HGA16 TAAR1, Fluo-8 calcium fluorescence; vehicle wells 0%, saturating PEA agonist 100%; activation, % at 3 µM; actives 0.99% (n = 360,000); AID 624467;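 active = activation above the mean activation of all test compounds in the run plus 3 SD, cut at about 38% in these data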
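test system = CHO RD-HGA16 cells carrying human TAAR1 plus Gα16 | schedule = 17-24 h seeding, 75 min 37 °C dye, 30 min RT | compound dosing = 3 µM single concentration | control set = DMSO and PEA EC100 | replicates = n 1 | signal = Fluo-8 fluorescence, 5 s baseline then 140 s kinetic read | measure = percent activation vs PEA EC100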
NTR1 agonist: agonists of human neurotensin receptor NTR1 | P30989 | NTR1-U2OS beta-arrestin-GFP spot imaging, agonist mode | activation, % at 20 µM | actives 0.17% (n = 330,000);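 active = activation at or above 40% of the spot to cytoplasm intensity ratio, with at least 20 cells analyzed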;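 note: 0% = DMSO without peptide and 100% = 100 nM NTR1 peptide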
TAAR1 nonsel count: nonselective antagonist in TAAR1 antagonist counter-screen | shares compounds with TAAR1 antag | AID 651780 | actives 77% (n = 2,400) | inhibition, % at 3 µM | counterscreen cell line, calcium fluorescence, antagonist mode; in the data active = inhibition above about 22%;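 note: CHO-Ga16 host cells stimulated with ATP at an EC80 level; 0% = agonist EC80 plus vehicle and 100% = vehicle without agonist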
TAAR1 ant conf: confirmation of human TAAR1 antagonists | TAAR1-expressing cells, fluorescence antagonist read-out | AID 651785 | shares compounds with TAAR1 antag | inhibition, % at 3 µM | actives 40% (n = 2,400); in the data active = inhibition above about 49%;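 note: CHO-Ga16 host cells challenged with agonist PEA near its EC80; 0% = agonist at EC80 plus vehicle and 100% = vehicle with no agonist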
Ga16 nonsel ag: nonselective Ga16 agonism, counter-screen | shares compounds with TAAR1 antag | Ga16-expressing cells, calcium fluorescence, agonist counterscreen | activation, % at 3 µM | actives 18% (n = 2,400) | AID 651953; in the data active = activation above about 12%;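 note: 0% = vehicle wells and 100% = saturating stimulus response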
TAAR1 ag counter: activates human TAAR1 in antagonist counter-screen; AID 651955; shares compounds with TAAR1 antag; actives 2% (n = 2,400); hTAAR1 cell line, fluorescence activation, agonist mode; activation, % at 3 µM; in the data active = activation above about 37%;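 note: CHO cells stably expressing TAAR1 with calcium dye readout; 0% = DMSO vehicle and 100% = full agonist response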
* = called active by the depositor; . = not tested or not shown; ! = a repeat was not active.

SMILES	OX1R antag-1	OX1R antag-2	CHO parental Ca	TAAR1 antag	TAAR1 ag	NTR1 agonist	TAAR1 nonsel count	TAAR1 ant conf	Ga16 nonsel ag	TAAR1 ag counter
Cc1ccc(C)c(Cn2cnc3c(nnn3-c3ccc(F)cc3)c2=O)c1	0	-14	-4	72*	30	9	12	37	2	10
CCCCc1c(-c2ccccc2F)ncn1CCc1ccccc1OC	.	.	.	60*	20	.	38*	72*	18*	63*
O=C(Nc1cccc(-c2nc3ccccc3o2)c1)c1cccnc1	65*	-17	-17	67*	10	4	23*	35	10	7
COc1ccc(/C=C(\C#N)C(=O)c2c(C)[nH]c3ccccc23)cc1OC	26	-18	-12	59*	5	0	17	32	2	3
CN1CCc2nc3ccccc3c(C(=O)OCC(=O)N(CCC#N)c3ccccc3)c2C1	37	-39	-17	51*	17	2	23*	47	8	10
CN1/C(=C\C(=O)COC(=O)Cn2nnc(-c3ccccc3)n2)C(C)(C)c2ccccc21	31	37	54*	52*	9	0	44*	39	7	0
Cc1[nH]c2ccccc2c1CC(=O)Nc1ccc(Nc2cccnc2)c(Br)c1	.	.	.	14	1	.	.	.	.	.
C=CCn1c(=S)[nH]c2cc(C(=O)Nc3ccc(F)cc3)ccc2c1=O	12	-6	14	62*	18	3	35*	38	15*	18
O=C(NCC1CCCO1)c1cc2c([nH]c3ccccc32)c(-c2cccc(Br)c2)n1 (stereo unspecified)	22	-3	-5	75*	2	1	34*	58*	5	7
O=C1CC(c2ccco2)CC2=C1C1c3ccccc3C(=O)N1c1ccccc1N2 (stereo unspecified)	15	-28	-2	64*	16	2	24*	45	5	8
CC(C)C(=O)Nc1cccc(C(=O)OCC(=O)c2ccc(Cl)cc2Cl)c1	12	-18	-4	78*	19	9	54*	61*	14*	7
O=C(NCCCn1ccnc1)/C(=C\c1ccc(Br)cc1)NC(=O)c1ccccc1	1	-15	-20	6	1	1	.	.	.	.
O=C(N/N=C/C=C/c1ccccc1[N+](=O)[O-])c1cc(-c2ccccc2)n[nH]1	31	-4	-10	60*	24	0	24*	39	9	7
O=C(Nc1cc([N+](=O)[O-])ccc1O)c1cccc(C(=O)Nc2cc([N+](=O)[O-])ccc2O)c1	8	-4	-5	-6	8	.	.	.	.	.
CCOC(=O)N1CCC(NC(=O)c2ccc3c(c2)sc2nc(-c4ccccc4)cn23)CC1	15	-7	-15	57*	17	16	31*	35	10	8
O=C(Nc1ccc2oc(-c3cccnc3)nc2c1)c1ccc(Br)o1	13	-12	-7	52*	20	5	17	25	4	5
O=[N+]([O-])c1ccc(N/N=C/c2c[nH]c3ccccc23)cc1	11	45	47*	89*	25	-4	36*	63*	18*	9
CC(C)(C)c1ccc(C(=O)NCCC(=O)NCc2cccs2)cc1	0	-3	-8	-20	4	0	.	.	.	.
COc1ccc(/C=C2\SC(=S)N(NS(=O)(=O)c3ccc(C)cc3)C2=O)c(OC)c1	60*	-13	12	68*	16	4	16	33	8	5
Cc1ccc(S(=O)(=O)N2CCOCC2)cc1C(=O)Nc1ccc(-c2cn3ccsc3n2)cc1	58	8	8	74*	18	4	30*	75*	10	9
COc1ccc(-c2cn3nc(SCC(=O)NC4CCCCC4)ccc3n2)cc1	17	-34	-11	1	1	0	.	.	.	.
COc1cc(OC)c(OC)cc1CNC(=O)c1cccc(S(=O)(=O)N2CCc3ccccc3C2)c1	.	.	.	68*	12	1	47*	57*	14*	8
Cc1ccc(SC/C(O)=C(\C#N)c2nc3ccccc3s2)cc1	72	2	-6	-4	7	2	.	.	.	.
CCCCCCCCCCCCNC[C@@H]1CSCCS(=O)(=O)N1	.	.	.	-14	9	.	.	.	.	.
COc1cc(-c2nc(CN(C)Cc3nnc(C)o3)c(C)o2)ccc1F	23	-10	1	-6	0	-1	.	.	.	.
SMILES	OX1R antag-1	OX1R antag-2	CHO parental Ca	TAAR1 antag	TAAR1 ag	NTR1 agonist	TAAR1 nonsel count	TAAR1 ant conf	Ga16 nonsel ag	TAAR1 ag counter
CN(C)c1ccc(/C=C(\C#N)c2ccccn2)cc1	24	-18	-10	12	2	0	.	.	.	.
CCc1cccc(NC(=O)CSCc2cc(=O)[nH][nH]2)c1	12	-12	2	105*	-3	0	12	6	1	0
O=C(Nc1ccccc1F)c1cc(-c2ccco2)nc2ccccc12	27	-34	-25	27	9	1	.	.	.	.
Cc1c(Cl)cccc1NC(=O)COC(=O)c1ccc(CN2CCCC2=O)cc1	6	-7	-25	-19	4	2	.	.	.	.
C[C@H](CO)N1C[C@H](C)[C@@H](CN(C)Cc2ccc(-c3ccccc3)cc2)Oc2c(NC(=O)Cc3ccccc3)cccc2C1=O	19	-6	-13	.	.	5	.	.	.	.
Cc1cccc(N2CCN(C(=O)c3ccc(Cl)c(NC4=NC5CS(=O)(=O)CC5S4)c3)CC2C)c1 (stereo unspecified)	4	-13	-14	56*	15	1	26*	43	8	8
COC(=O)C(c1ccccc1)C(CC(=O)c1ccccc1)c1ccccc1 (stereo unspecified)	.	.	.	76*	-1	.	14	32	2	-1
